{
  "source": "PubChem BioAssay AID720543",
  "about": "(The Scripps Research Institute Molecular Screening Center, 2013)",
  "note": "In all, about 370,000 compounds went through this assay and about 2,000 (0.54%) were called active. Only a selection was taken, and actives are over-represented in it overall. A number with no mark means an inactive call.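 How the source made its calls: active means inhibition exceeding the mean over every tested compound plus 3 SD (cut at about 30% in these data); inactive means the rest.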",
  "data": [
    {"molecular_target": "(Lyso)-N-acylphosphatidylethanolamine lipase (Mus musculus) (UniProt Q8VD66)", "sequence (Q8VD66 whole entry, looked up)": "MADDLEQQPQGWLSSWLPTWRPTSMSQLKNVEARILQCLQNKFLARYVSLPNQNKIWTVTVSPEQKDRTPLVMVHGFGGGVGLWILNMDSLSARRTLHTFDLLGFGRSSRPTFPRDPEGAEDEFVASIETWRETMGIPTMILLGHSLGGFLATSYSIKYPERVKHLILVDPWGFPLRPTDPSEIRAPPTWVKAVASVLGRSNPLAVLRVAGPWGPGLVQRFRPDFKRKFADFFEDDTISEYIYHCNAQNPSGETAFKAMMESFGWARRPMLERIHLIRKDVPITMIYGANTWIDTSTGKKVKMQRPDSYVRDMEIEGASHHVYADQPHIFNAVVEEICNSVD", "assay": "mouse ABHD4 hydrolase activity blockers – biochemical, fluorescence polarization, primary screen (AID 720543);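 further: 0% = plate median of compound wells and 100% = S159A mutant with DMSO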", "conditions": "purified mABHD4, FP-Rh probe fluorescence polarization; at 8.92 µM; hits give high values", "how_it_was_run": "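System: mouse ABHD4 enzyme, wild type / Medium: HEPES pH 7.0, NaCl, Pluronic buffer / Reagent: FP-Rh activity-based fluorescent probe / Control set: S159A mutant high control, sample median low control / Detection: fluorescence polarization with parallel and perpendicular emission, 525/598 nm / Schedule: 45 min + 60 min at 25 °C / Compound dosing: 8.92 µM, single dose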", "values": [
      {"molecule": "CCC(=O)c1c(CC)c2n3c1=CC[C@H]3CC(Br)C=2", "note": "(some centres not stated)", "inhibition": "3.54%"},
      {"molecule": "C/C(=N/N1CCN(Cc2cccc3ccccc23)CC1)c1cccnc1", "inhibition": "-2.15%"},
      {"molecule": "Oc1ccc(N=Cc2c(O)ccc3ccccc23)cc1", "inhibition": "51.1% (active)"},
      {"molecule": "CCCCOCC1CN(CCCC)S(=O)(=O)c2c(Oc3ccc(F)cc3)cccc2O1", "note": "(configuration not stated)", "inhibition": "4.37%"},
      {"molecule": "CN1C[C@]2(C=C3CCCCC3n3c(=O)n(-c4ccccc4)c(=O)n32)N=C1NC(=O)c1ccccc1", "note": "(some centres not stated)", "inhibition": "0.57%"},
      {"molecule": "O=C(O)c1ccc2c(c1)C(=O)N(c1ccc(/C=C/C(=O)c3ccccc3)cc1)C2=O", "inhibition": "39.1% (active)"},
      {"molecule": "CC1CCCN(S(=O)(=O)c2ccc(-c3ccc(=O)[nH]n3)o2)C1", "note": "(configuration not stated)", "inhibition": "-2.46%"},
      {"molecule": "Cc1ccc(C)c(NS(=O)(=O)c2ccc(OCC(=O)NCc3cccnc3)cc2)c1", "inhibition": "-3.89%"},
      {"molecule": "CC(c1c[nH]c2ccccc12)c1c(-c2ccccc2)n(C)c2ccccc12", "note": "(configuration not stated)", "inhibition": "-21.7%"},
      {"molecule": "COC(=O)C[C@@H]1CC[C@H]2[C@@H](COc3ccc(NS(=O)(=O)CC(F)(F)F)cc3C(=O)N2C)O1", "inhibition": "10.4%"},
      {"molecule": "CC(C)c1ccc(CC(=O)N2CCC2(C)C(=O)NS(=O)(=O)c2ccc(C(C)(C)C)cc2)cc1", "note": "(configuration not stated)", "inhibition": "59% (active)"},
      {"molecule": "O=C(O)c1cc([N+](=O)[O-])c(Nc2cccc3ccccc23)c([N+](=O)[O-])c1", "inhibition": "35.4% (active)"},
      {"molecule": "O=C(O)C1C2CC2CN1C(=O)c1ccc(Cl)cc1Cl", "note": "(configuration not stated)", "inhibition": "0.74%"},
      {"molecule": "Cc1ccccc1OCC(=O)NCC(=O)OCC(=O)c1ccc2ccccc2c1", "inhibition": "3.01%"},
      {"molecule": "Cc1cccc(C(=O)NC(=S)N2CCN(c3ccc([N+](=O)[O-])cc3)CC2)c1", "inhibition": "-5.02%"},
      {"molecule": "Cc1sc2nc(SCC(=O)c3ccc(O)c(O)c3)n(Cc3ccco3)c(=O)c2c1C", "inhibition": "4.55%"},
      {"molecule": "Cc1noc(C)c1C(=O)N(CC(=O)NC1CCCC1)Cc1ccccc1F", "inhibition": "8.87%"},
      {"molecule": "Cc1cc(/C=N/Nc2ccc([N+](=O)[O-])cn2)c(C)n1-c1cccc(C(=O)O)c1", "inhibition": "45.6% (active)"},
      {"molecule": "CCCCCCSc1ccc(-c2nc3ccc(Cl)cn3c2NCc2ccccc2)cc1", "inhibition": "30.7% (active)"},
      {"molecule": "Cc1ccccc1CN1CCCCC(NC(=O)Nc2ccccc2F)C1=O", "note": "(configuration not stated)", "inhibition": "3.77%"},
      {"molecule": "CC(=O)N(c1ccc2oc(=O)sc2c1)S(=O)(=O)c1ccc(C)cc1", "inhibition": "7.97%"},
      {"molecule": "C=CCN(Cc1ccc2c(c1)OCO2)C(C#CC1CC1)C(C)(C)C", "note": "(configuration not stated)", "inhibition": "7.34%"},
      {"molecule": "COc1ccnc(C(=O)N2CCC(Oc3cccnc3)CC2)c1", "inhibition": "3.41%"},
      {"molecule": "O=C1NC(Nc2nc3ccccc3s2)(C(F)(F)F)C(=O)N1C1CCCCC1", "note": "(configuration not stated)", "inhibition": "-23%"},
      {"molecule": "Brc1ccccc1C1Nc2cccc3cccc(c23)N1", "inhibition": "45.1% (active)"},
      {"molecule": "COC(CNC(=O)[C@H](Cc1ccccc1)NC1(C(=O)NC2CCCCC2)CCCCC1)OC", "inhibition": "3.57%"},
      {"molecule": "O=C(CCS(=O)(=O)c1ccccc1)Nc1ccc(Cl)c(Cl)c1", "inhibition": "-9.05%"},
      {"molecule": "NC1=CC(=O)C(=O)c2cccnc21", "inhibition": "59.2% (active)"},
      {"molecule": "Cc1cccc(-n2cnc(C(=O)Nc3cccnc3)c2)n1", "inhibition": "-2.09%"},
      {"molecule": "Cc1ccc(S(=O)(=O)N2CCC(C(=O)N[C@@H](C)C(=O)NCc3ccco3)CC2)cc1", "inhibition": "-2.84%"},
      {"molecule": "CC(=O)c1ccc(S(=O)(=O)NCC2CCN(C(=O)C(=O)c3cccs3)CC2)cc1", "inhibition": "-4.2%"},
      {"molecule": "CN(C)CCCN(Cc1cc2cc3c(cc2[nH]c1=O)OCCO3)C(=O)NC1CCCCC1", "inhibition": "1.3%"},
      {"molecule": "O=C(NCc1ccccc1)[C@@H]1CCCN1C(=O)[C@@H](NS(=O)(=O)c1ccc(F)cc1F)C1CCCCC1", "inhibition": "-7.63%"},
      {"molecule": "CCN(C(=O)Nc1cccc2ccccc12)c1ccccc1", "inhibition": "18.5%"},
      {"molecule": "O=C1CC(c2ccccc2)C(c2ccccc2)=NN1", "note": "(configuration not stated)", "inhibition": "-2.08%"},
      {"molecule": "CS(=O)(=O)N1CCCC(C(=O)Nc2ccccc2C(F)(F)F)C1", "note": "(configuration not stated)", "inhibition": "-11.1%"},
      {"molecule": "Cc1cccc(C)c1NC(=O)CS(=O)CC(=O)N1CCN(c2ccccc2)CC1", "note": "(configuration not stated)", "inhibition": "-7.61%"},
      {"molecule": "COc1cc(/C=C/C(=O)n2cnc3ccccc32)cc(OC)c1OC", "inhibition": "-5.44%"},
      {"molecule": "CCOC(=O)/C=C/c1ccc(C(F)(F)F)cc1S(=O)(=O)NC(C)(C)C", "inhibition": "-26.5%"},
      {"molecule": "Cc1ccc2c(C(=O)CN3CCCC3)c(C)[nH]c2c1", "inhibition": "0.49%"},
      {"molecule": "COc1ccccc1-c1sc2ccccc2c1-c1ccc(Br)nc1", "inhibition": "-9.92%"},
      {"molecule": "COc1cc(C(=S)NC2CCCCC2)ccc1O", "inhibition": "0.73%"},
      {"molecule": "O=C(Nc1ccc(Br)cc1)OCCN1C(=O)CCC12CCC(c1ccccc1)CC2", "note": "(configuration not stated)", "inhibition": "0.58%"},
      {"molecule": "C=CCNC(=S)N1CCN(CCN=Cc2c(C)[nH]n(-c3ccc([N+](=O)[O-])cc3)c2=O)CC1", "inhibition": "-6.41%"},
      {"molecule": "Cc1coc2c(O)cc3c(c12)OC1(N2CCCCC2)C(=O)NCCCC31", "note": "(configuration not stated)", "inhibition": "35.3% (active)"},
      {"molecule": "COc1cccc(/C=N/Nc2ccc(S(=O)(=O)Nc3ccccc3C(=O)O)cc2[N+](=O)[O-])c1O", "inhibition": "70.3% (active)"},
      {"molecule": "Cc1ccc(F)cc1NC(=O)c1cccc(N(C)C)c1", "inhibition": "-2.26%"},
      {"molecule": "COc1cccc(CSc2nnc(-c3cccnc3)n2Cc2ccccc2)c1", "inhibition": "0.82%"},
      {"molecule": "Nc1[nH]c(C(=O)c2ccccc2)c(-c2ccc(Cl)cc2Cl)c1C(=O)c1ccccc1", "inhibition": "-1.34%"},
      {"molecule": "CN1c2ccc(C=O)c3c(C=O)ccc(c23)N(C)C1(C)C", "inhibition": "64.5% (active)"},
      {"molecule": "Cc1cc(=O)[nH]c(SCC(=O)Nc2ccc(F)cc2F)n1", "inhibition": "2.2%"},
      {"molecule": "CN(C(=O)CCn1c(=S)oc2ccccc21)C1CCCCC1", "inhibition": "0.63%"}
    ]}
  ]
}
